What is called MFC is the smallest concentration meeting the test's criterion for killing the fungus. A higher MFC goes with weaker fungicidal potency. Usually half-life stands for how long it takes for the measured level to halve. The term MBC denotes the lowest tested concentration that kills the bacteria rather than only halting them. A high value points to weaker bactericidal potency.

Values after ≈ are worked out from the molar mass of the structure shown.

The subject of the first data set is Candida albicans. The data set is described as follows: Antifungal activity against Candida albicans ATCC 10231 after 1 hr by CLSI M26-A based method at room temperature. Format: functional. The conditions noted are these: ATCC 10231, 1 h. In outline:
(§1)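 Minimum bactericidal (bacteria) or fungicidal (C. albicans) concentration was determined by a modified CLSI M26-A method. Isotonic saline at pH 4 replaced Mueller–Hinton broth because chlorine reacts with broth components. Exposure was shortened from 16–20 h at 35 °C to 1 h at room temperature.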
In turn, `CC(C)(C[N+]1(C)CCCCC1)N(Cl)Cl.[Cl-]` displayed an MFC of 64 µg/mL.
Regarding `CC(C)(Cc1nc(CS(=O)(=O)O)no1)N(Cl)Cl`, the MFC is 16 µg/mL (≈ 52.6 µM).
Still for that read-out and setting: to `Cc1nc(CC(C)(C)N(Cl)Cl)n(CCS(=O)(=O)O)n1` belongs 64 µg/mL (≈ 193 µM); to `CN(CCS(=O)(=O)O)C(=O)CC(C)(C)N(Cl)Cl`, 32 µg/mL (≈ 104 µM).
Same read-out and setting: to `Cc1nn(C)c(CC(C)(C)N(Cl)Cl)[n+]1C.[Cl-]` belongs 32 µg/mL; to `CC(C)(C[N+](C)(C)CCS(=O)(=O)O)N(Cl)Cl.[Cl-]`, 128 µg/mL; to `CN(CC[N+](C)(C)C)C(=O)CC(C)(C)N(Cl)Cl.[Cl-]`, 32 µg/mL.
The compound `CC(C)(Cc1ncnn1CCS(=O)(=O)O)N(Cl)Cl` returned an MFC of 64 µg/mL (≈ 202 µM). This MFC lies about 2-fold higher than the previous one.
The same measure, in the same setting: to `C[n+]1ccc(CCC(C)(C)N(Cl)Cl)cc1.[Cl-]` belongs 1020 µg/mL; to `CC(C)(C[N+](C)(C)C)N(Cl)Cl.[Cl-]`, 128 µg/mL; to `Cn1nc[n+](C)c1CC(C)(C)N(Cl)Cl.[Cl-]`, 16 µg/mL.
Same read-out and setting: for `C[S+](C)CC(C)(C)N(Cl)Cl.[Cl-]` the value was 128 µg/mL.
`CC(=O)N1CC[N+](C)(CC(C)(C)N(Cl)Cl)CC1.[Cl-]` returned an MFC of more than 1020 µg/mL.
The compound `CC(C)(CS(=O)(=O)[O-])N(Cl)Cl.[Na+]` had an MFC of 32 µg/mL.
Compound `CC(C)(CC(=O)NCCS(=O)(=O)O)N(Cl)Cl` displayed an MFC of 64 µg/mL (≈ 218 µM).
Still for that read-out and setting: for `CC(C)(c1cn(CCS(=O)(=O)O)nn1)N(Cl)Cl` the value was 32 µg/mL (≈ 106 µM).

Tested on in a further data set: not listed separately
The data set is described as follows: Stability in phosphate buffer assessed as half life at pH 7. Format: physicochemical.
Details: not given
In outline: (§2)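 Aqueous half-life is reported in days. Media were saline at pH 4, phosphate at pH 7, and, for some analogs, 0.6% borate buffer at pH 7. Biological testing was limited to analogs with aqueous stability above 24 h at 40 °C.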
Consider `CC(C)(C[N+]1(C)CCCCC1)N(Cl)Cl.[Cl-]`, for which the half-life is 100 days.
Same read-out and setting: to `CC(C)(Cc1nc(CS(=O)(=O)O)no1)N(Cl)Cl` belongs 17 days; to `Cc1nc(CC(C)(C)N(Cl)Cl)n(CCS(=O)(=O)O)n1`, 50 days; to `CN(CCS(=O)(=O)O)C(=O)CC(C)(C)N(Cl)Cl`, 1 days.
The same measure, in the same setting: for `Cc1nn(C)c(CC(C)(C)N(Cl)Cl)[n+]1C.[Cl-]` the value was 4 days; for `CC(C)(C[N+](C)(C)CCS(=O)(=O)O)N(Cl)Cl.[Cl-]`, 19 days; for `CC(C)(C[N+]1(C)CCOCC1)N(Cl)Cl.[Cl-]`, less than 1 days.
As for `CN(CC[N+](C)(C)C)C(=O)CC(C)(C)N(Cl)Cl.[Cl-]`, the half-life was 6 days.
Same read-out and setting: for `CC(C)(Cc1ncnn1CCS(=O)(=O)O)N(Cl)Cl` the value was 23 days; for `CC(C)(C[N+](C)(C)C)N(Cl)Cl.[Cl-]`, more than 396 days.
Same read-out and setting: for `Cn1nc[n+](C)c1CC(C)(C)N(Cl)Cl.[Cl-]` the value was 5 days; for `C[S+](C)CC(C)(C)N(Cl)Cl.[Cl-]`, 1 days; for `CC(C)(CC(=O)OCC[N+]1(C)CCCCC1)N(Cl)Cl.[Cl-]`, 7 days.
The same measure, in the same setting: to `CC(C)(CS(=O)(=O)[O-])N(Cl)Cl.[Na+]` belongs more than 300 days.
Turning to `CC(C)(c1cn(CCS(=O)(=O)O)nn1)N(Cl)Cl`, the half-life was 5 days.

Tested on in another data set: not listed separately
The data set is described as follows: Stability in saline solution assessed as half life at pH 4. Format: physicochemical.
Details: not given
The method, boiled down: as §2
For `CC(C)(C[N+]1(C)CCCCC1)N(Cl)Cl.[Cl-]`, the half-life is more than 122 days.
On the same count and under the same terms, for `CC(C)(Cc1nc(CS(=O)(=O)O)no1)N(Cl)Cl` the value was 106 days; for `Cc1nc(CC(C)(C)N(Cl)Cl)n(CCS(=O)(=O)O)n1`, 46 days.
Regarding `CN(CCS(=O)(=O)O)C(=O)CC(C)(C)N(Cl)Cl`, the half-life was 1 days.
On the same count and under the same terms, to `Cc1nn(C)c(CC(C)(C)N(Cl)Cl)[n+]1C.[Cl-]` belongs 61 days; to `CC(C)(C[N+](C)(C)CCS(=O)(=O)O)N(Cl)Cl.[Cl-]`, more than 180 days.
In the case of `CC(C)(C[N+]1(C)CCOCC1)N(Cl)Cl.[Cl-]`, the half-life is less than 1 days.
Same read-out and setting: for `CN(CC[N+](C)(C)C)C(=O)CC(C)(C)N(Cl)Cl.[Cl-]` the value was 4 days; for `CC(C)(Cc1ncnn1CCS(=O)(=O)O)N(Cl)Cl`, 21 days; for `C[n+]1ccc(CCC(C)(C)N(Cl)Cl)cc1.[Cl-]`, more than 60 days.
On the same count and under the same terms, to `CC(C)(C[N+](C)(C)C)N(Cl)Cl.[Cl-]` belongs more than 325 days.
On the same count and under the same terms, for `Cn1nc[n+](C)c1CC(C)(C)N(Cl)Cl.[Cl-]` the value was 67 days; for `C[S+](C)CC(C)(C)N(Cl)Cl.[Cl-]`, more than 67 days; for `CC(=O)N1CC[N+](C)(CC(C)(C)N(Cl)Cl)CC1.[Cl-]`, 37 days.
Take `CC(C)(CC(=O)OCC[N+]1(C)CCCCC1)N(Cl)Cl.[Cl-]`: the half-life was more than 72 days.
The same measure, in the same setting: for `CC(C)(CS(=O)(=O)[O-])N(Cl)Cl.[Na+]` the value was more than 730 days; for `CC(C)(CC(=O)NCCS(=O)(=O)O)N(Cl)Cl`, 33 days.
Same read-out and setting: to `CC(C)(c1cn(CCS(=O)(=O)O)nn1)N(Cl)Cl` belongs 10 days.

Tested on in another data set: not listed separately
The data set is described as follows: Stability in 0.6% borate buffer assessed as half life at pH 7.
Details: not given
Format: physicochemical. The method, boiled down:
as §2
As for `C[n+]1ccc(CCC(C)(C)N(Cl)Cl)cc1.[Cl-]`, the half-life is 20 days.
As for `CC(=O)N1CC[N+](C)(CC(C)(C)N(Cl)Cl)CC1.[Cl-]`, the half-life was 6 days.
Consider `CC(C)(CC(=O)NCCS(=O)(=O)O)N(Cl)Cl`, for which the half-life was 36 days.

Another data set relates to Staphylococcus aureus. The data set is described as follows: Antibacterial activity against Staphylococcus aureus ATCC 29213 after 1 hr by CLSI M26-A based method at room temperature. It is filed as functional. Particulars: ATCC 29213, 1 h. In outline:
as §1
With `CC(C)(C[N+]1(C)CCCCC1)N(Cl)Cl.[Cl-]`, the MBC worked out at 16 µg/mL.
Still for that read-out and setting: for `CC(C)(Cc1nc(CS(=O)(=O)O)no1)N(Cl)Cl` the value was 2 µg/mL (≈ 6.58 µM).
The same measure, in the same setting: for `Cc1nc(CC(C)(C)N(Cl)Cl)n(CCS(=O)(=O)O)n1` the value was 4 µg/mL (≈ 12.1 µM); for `CN(CCS(=O)(=O)O)C(=O)CC(C)(C)N(Cl)Cl`, 2 µg/mL (≈ 6.51 µM); for `Cc1nn(C)c(CC(C)(C)N(Cl)Cl)[n+]1C.[Cl-]`, 8 µg/mL.
Turning to `CC(C)(C[N+](C)(C)CCS(=O)(=O)O)N(Cl)Cl.[Cl-]`, the MBC came out at 64 µg/mL.
`CN(CC[N+](C)(C)C)C(=O)CC(C)(C)N(Cl)Cl.[Cl-]` returned an MBC of 16 µg/mL.
The same measure, in the same setting: to `CC(C)(Cc1ncnn1CCS(=O)(=O)O)N(Cl)Cl` belongs 4 µg/mL (≈ 12.6 µM); to `C[n+]1ccc(CCC(C)(C)N(Cl)Cl)cc1.[Cl-]`, 8 µg/mL; to `CC(C)(C[N+](C)(C)C)N(Cl)Cl.[Cl-]`, 16 µg/mL.
On the same count and under the same terms, for `Cn1nc[n+](C)c1CC(C)(C)N(Cl)Cl.[Cl-]` the value was 4 µg/mL; for `C[S+](C)CC(C)(C)N(Cl)Cl.[Cl-]`, 8 µg/mL.
The same measure, in the same setting: for `CC(=O)N1CC[N+](C)(CC(C)(C)N(Cl)Cl)CC1.[Cl-]` the value was 64 µg/mL.
`CC(C)(CC(=O)OCC[N+]1(C)CCCCC1)N(Cl)Cl.[Cl-]`: the MBC amounted to 4 µg/mL.
Take `CC(C)(CS(=O)(=O)[O-])N(Cl)Cl.[Na+]`: the MBC was found to be 2 µg/mL.
For `CC(C)(CC(=O)NCCS(=O)(=O)O)N(Cl)Cl`, the MBC worked out at 8 µg/mL (≈ 27.3 µM).
On the same count and under the same terms, for `CC(C)(c1cn(CCS(=O)(=O)O)nn1)N(Cl)Cl` the value was 8 µg/mL (≈ 26.4 µM).

Tested on in the next data set: not listed separately
The data set is described as follows: Stability in water assessed as half life at pH 4 at 40 degC. It is filed as physicochemical.
Details: not given
For `CC(C)(CNC(=O)CCS(=O)(=O)O)N(Cl)Cl`, the half-life is 0.5 days.
As for `CC(C)(COCCCS(=O)(=O)O)N(Cl)Cl`, the half-life was 0.104 days.
The same measure, in the same setting: for `CC(C)(CC(=O)OCCS(=O)(=O)O)N(Cl)Cl` the value was more than 95 days.

A further data set deals with Escherichia coli. The data set is described as follows: Antibacterial activity against Escherichia coli ATCC 25922 after 1 hr by CLSI M26-A based method at room temperature. Particulars: ATCC 25922, 1 h. It is filed as functional. In outline:
as §1
The compound `CC(C)(C[N+]1(C)CCCCC1)N(Cl)Cl.[Cl-]` showed an MBC of 8 µg/mL.
Same read-out and setting: to `CC(C)(Cc1nc(CS(=O)(=O)O)no1)N(Cl)Cl` belongs 4 µg/mL (≈ 13.2 µM).
Same read-out and setting: for `Cc1nc(CC(C)(C)N(Cl)Cl)n(CCS(=O)(=O)O)n1` the value was 4 µg/mL (≈ 12.1 µM).
On the same count and under the same terms, to `CN(CCS(=O)(=O)O)C(=O)CC(C)(C)N(Cl)Cl` belongs 1 µg/mL (≈ 3.26 µM); to `Cc1nn(C)c(CC(C)(C)N(Cl)Cl)[n+]1C.[Cl-]`, 4 µg/mL.
In the case of `CC(C)(C[N+](C)(C)CCS(=O)(=O)O)N(Cl)Cl.[Cl-]`, the MBC came to 16 µg/mL.
On the same count and under the same terms, to `CN(CC[N+](C)(C)C)C(=O)CC(C)(C)N(Cl)Cl.[Cl-]` belongs 2 µg/mL; to `CC(C)(Cc1ncnn1CCS(=O)(=O)O)N(Cl)Cl`, 2 µg/mL (≈ 6.31 µM).
In the case of `C[n+]1ccc(CCC(C)(C)N(Cl)Cl)cc1.[Cl-]`, the MBC was found to be 2 µg/mL.
Take `CC(C)(C[N+](C)(C)C)N(Cl)Cl.[Cl-]`: the MBC came to 8 µg/mL. This MBC is about 4-fold higher than that of the compound before.
Same read-out and setting: to `Cn1nc[n+](C)c1CC(C)(C)N(Cl)Cl.[Cl-]` belongs 2 µg/mL; to `C[S+](C)CC(C)(C)N(Cl)Cl.[Cl-]`, 4 µg/mL.
The same measure, in the same setting: for `CC(=O)N1CC[N+](C)(CC(C)(C)N(Cl)Cl)CC1.[Cl-]` the value was 16 µg/mL.
The compound `CC(C)(CC(=O)OCC[N+]1(C)CCCCC1)N(Cl)Cl.[Cl-]` came in with an MBC of 2 µg/mL.
Same read-out and setting: for `CC(C)(CS(=O)(=O)[O-])N(Cl)Cl.[Na+]` the value was 2 µg/mL; for `CC(C)(CC(=O)NCCS(=O)(=O)O)N(Cl)Cl`, 2 µg/mL (≈ 6.82 µM); for `CC(C)(c1cn(CCS(=O)(=O)O)nn1)N(Cl)Cl`, 4 µg/mL (≈ 13.2 µM).

These data come from ChEMBL document CHEMBL1151862, “Quaternary ammonium N,N-dichloroamines as topical, antimicrobial agents” (Bioorg Med Chem Lett, 2009).
